The values below come from ChEMBL document CHEMBL1146090, “Similarity based virtual screening: a tool for targeted library design” (J Med Chem, 2006).

Usually inhibition stands for the drop in the measured response relative to a control, in per cent.

Data set [1] in a line: Viability of HL cells at 50 uM. The data set is classed as cell-based. The note with it: human, read-out: Activity. The essentials: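 Viable HL cells counted through intracellular LDH after 3 days exposure to 50 μM agent. Medium removed, cells washed twice and lysed, then LDH measured with the same kit. Percentage derived against LDH from unexposed cultures. Mean of four replicates, single experiment.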

Data set [2] relates to HL. Nature of the data set: Cytotoxicity against HL cells at 50 uM. The data set is classed as functional.
Data set [3] concerns Chlamydia pneumoniae. Nature of the data set: Antibacterial activity against Chlamydia pneumoniae in HL cells at 1 uM. The data set is classed as functional. In short, it runs like this: (§1)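 HL host cells (RPMI 1640, 10% FBS, 2 mM L-glutamine, 37 °C, 5% CO2) seeded 5×10^4/well; after 24 h, confluent monolayers inoculated by centrifugation (550 × g, 60 min) with C. pneumoniae Kajaani 7 EBs, 4×10^5 IFU/mL. Agent added in antibiotic-free medium plus 0.5 μg/mL cycloheximide; 72 h, 37 °C. Methanol-fixed; europium-labelled genus-specific antibody, time-resolved fluorometry. Two experiments on different days, six replicates each, averaged.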

The subject of data set [4] is Chlamydia pneumoniae. Put plainly: Antibacterial activity against Chlamydia pneumoniae in HL cells at 70 uM. It counts as functional. In short, it runs like this:
as §1

The test system of data set [5] is Chlamydia pneumoniae. Nature of the data set: Antibacterial activity against Chlamydia pneumoniae in HL cells at 5 uM. It counts as functional. The essentials:
as §1

In data set [6] the test system is Chlamydia pneumoniae. Nature of the data set: Antibacterial activity against Chlamydia pneumoniae in HL cells at 50 uM. The data set is classed as functional. The essentials: as §1

Take `N=C(NOC(=O)Nc1cccc(Cl)c1)c1ccc2nonc2c1`: the viability at 50 µM in data set [1] was determined as 99.3%. In data set [2], this molecule showed a cytotoxicity of 1.1%. The molecule also registered an inhibition at 1 µM in data set [3] of 0%. In addition, at 70 µM the inhibition in data set [4] was 99.3%. This molecule came in with an inhibition at 5 µM in data set [5] of 6.8%. In data set [6], this molecule returned an inhibition at 50 µM of 85.5%.
In the case of `O=C(Nc1cccc(-c2nc3ccccc3[nH]2)c1)c1ccccc1`, the viability at 50 µM in data set [1] stood at 95.5%. The cytotoxicity in data set [2] is 1.2%. Further, at 1 µM the inhibition in data set [3] was 14.6%. In data set [4], the inhibition at 70 µM turned out to be 69.1%. The molecule further returned an inhibition at 5 µM in data set [5] of 19.7%. Moreover, in data set [6], testing at 50 µM gave an inhibition of 69.6%.
Consider `N=C(NOC(=O)Nc1ccccc1)c1ccc2nonc2c1`, for which the viability at 50 µM in data set [1] was found to be 100%. The molecule further showed a cytotoxicity in data set [2] of 0%. The inhibition at 1 µM in data set [3] came to 0%. Moreover, the inhibition at 70 µM in data set [4] was 72.5%. Moreover, the inhibition at 5 µM in data set [5] was 0.2%. This molecule registered an inhibition at 50 µM in data set [6] of 56.1%.
On to `c1ccc(-c2cc3ncnc(NCc4ccc5c(c4)OCO5)c3s2)cc1`, for which the viability at 50 µM in data set [1] came to 98.2%. The cytotoxicity in data set [2] turned out to be 0.4%. This molecule also came in with an inhibition at 1 µM in data set [3] of 2.1%. Further, testing at 70 µM in data set [4] gave an inhibition of 71.2%. The molecule also registered an inhibition at 5 µM in data set [5] of 58.8%. This molecule had an inhibition at 50 µM in data set [6] of 68.6%.
`Nc1nc(Nc2ccccc2)nc(Nc2ccccc2)n1`: in data set [1], the viability at 50 µM was determined as 83.4%. The same molecule had a cytotoxicity in data set [2] of 3.7%. The molecule also displayed an inhibition at 1 µM in data set [3] of 0%. In addition, the inhibition at 70 µM in data set [4] stood at 100%. In data set [5], this molecule had an inhibition at 5 µM of 0%. The molecule further returned an inhibition at 50 µM in data set [6] of 72.8%.
For the molecule `Nc1nc(Nc2ccc(Cl)cc2)nc(-c2cc(Cl)ccc2O)n1`, the viability at 50 µM in data set [1] came to 95%. In addition, the cytotoxicity in data set [2] is reported as 1.4%. In data set [3], this molecule gave an inhibition at 1 µM of 0%. For the same molecule, in data set [4], the inhibition at 70 µM was 83.9%. This molecule also registered an inhibition at 5 µM in data set [5] of 76%. Testing at 50 µM in data set [6] gave an inhibition of 79.8%.
Regarding `O=C(Nc1ccc2c(c1)OCCO2)c1cccc(COc2cc(Cl)ccc2Cl)c1`, in data set [1], the viability at 50 µM was found to be 86.2%. The molecule further had a cytotoxicity in data set [2] of 2.3%. Moreover, in data set [3], the inhibition at 1 µM worked out at 0%. The molecule also came in with an inhibition at 70 µM in data set [4] of 93.6%. Moreover, at 5 µM the inhibition in data set [5] was 15.3%. This molecule also had an inhibition at 50 µM in data set [6] of 81.8%.
Consider `O=C(Nc1cccc(-c2nc3ccccc3[nH]2)c1)c1cccs1`, for which the viability at 50 µM in data set [1] amounted to 98%. Also, the cytotoxicity in data set [2] was found to be 1.2%. Besides, the inhibition at 1 µM in data set [3] was 39.5%. The molecule also came in with an inhibition at 70 µM in data set [4] of 92.6%. Testing at 5 µM in data set [5] gave an inhibition of 41.2%. For the same molecule, the inhibition at 50 µM in data set [6] came to 90.5%.
